Laboratory results reported in ChEMBL document CHEMBL4828740, “Discovery of Quinoxaline-Based P1-P3 Macrocyclic NS3/4A Protease Inhibitors with Potent Activity against Drug-Resistant Hepatitis C Virus Variants” (J Med Chem, 2021).

Legend:
Hepatitis C virus [1] = assay: Antiviral activity against HCV genotype 3a infected in human Huh7.5 cells incubated for 72 hrs by luciferase assay; assay type: functional, organism-based, Hepacivirus hominis; conditions: subtype 3a, Huh7.5, 72 h
Procedure, shortened: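 Huh7.5 cells stably harboring the GT-3a replicon S52/SG-Feo SHI, seeded at 8,000 cells/well. Cells lysed in 1X Passive Lysis Buffer and luciferase activity measured. EC50 taken from drug inhibition curves.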

Hepatitis C virus [2] = assay: Antiviral activity against HCV genotype 1b harboring D168A mutant infected in human Huh7 cells incubated for 96 hrs by luciferase assay; assay type: functional, organism-based, Hepacivirus hominis; conditions: subtype 1b, Huh-7, 96 h
Procedure, shortened: (§1)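 Con1 (GT-1b) luciferase reporter replicon carrying the H77 (GT-1a) NS3 protease region, with the mutation introduced by megaprimer site-directed mutagenesis. Cured Huh7 cells were grown in DMEM with 10% heat-inactivated FBS and 0.1 mM non-essential amino acids, electroporated with replicon RNA transcripts, and kept with serially diluted inhibitor. EC50 was taken directly from the inhibition curves.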

Hepatitis C virus [3] = assay: Antiviral activity against HCV genotype 1b infected in human Huh7 cells incubated for 96 hrs by luciferase assay; assay type: functional, organism-based, Hepacivirus hominis; conditions: Huh-7, 96 h
Procedure, shortened: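 Con1 (GT-1b) luciferase reporter replicon carrying the H77 (GT-1a) NS3 protease region, either WT or with A156T or D168A introduced by megaprimer mutagenesis. Cured Huh7 cells grown in DMEM with 10% heat-inactivated FBS and 0.1 mM non-essential amino acids. Cells electroporated with replicon RNA and kept with serially diluted inhibitor.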

[4] = target: T1, Hepatitis C virus serine protease, NS3/NS4A (Hepatitis C virus, UniProt A3EZI9+D2K2A8); assay: Inhibition of HCV GT-1a NS3/4a protease using Ac-DE-D(Edans)-EE-Abu-c-[COO]-AS-K(Dabcy1)-NH2 preincubated for 1 hr followed by substrate addition; assay type: protein complex, Hepatitis C virus subtype 1a
[5] = target: T1, Hepatitis C virus serine protease, NS3/NS4A; assay: Inhibition of HCV GT-3a NS3/4a protease using Ac-DE-D(Edans)-EE-Abu-c-[COO]-AS-K(Dabcy1)-NH2 preincubated for 1 hr followed by substrate addition; assay type: protein-complex assay, Hepatitis C virus subtype 3a
Hepatitis C virus [6] = assay: Antiviral activity against HCV genotype 1b harboring A156T mutant infected in human Huh7 cells incubated for 96 hrs by luciferase assay; assay type: functional, organism-based, Hepacivirus hominis; conditions: subtype 1b, Huh-7, 96 h; procedure, shortened: as §1

CC(C)(C)[C@@H]1NC(=O)O[C@@H]2CCC[C@H]2OC/C=C/C(F)(F)c2nc3ccccc3nc2O[C@@H]2C[C@@H](C(=O)N[C@]3(C(=O)NS(=O)(=O)C4(C)CC4)C[C@H]3C(F)F)N(C2)C1=O
EC50 (Hepatitis C virus [1]): 30 nM | EC50 (Hepatitis C virus [2]): 0.2 nM | EC50 (Hepatitis C virus [3]): 0.2 nM

COc1ccc2nc(C)c(O[C@@H]3C[C@H]4C(=O)N[C@]5(C(=O)NS(=O)(=O)C6(C)CC6)C[C@H]5/C=C/CCCCC[C@H](NC(=O)O[C@H](C)C(F)(F)F)C(=O)N4C3)nc2c1
EC50 (Hepatitis C virus [1]): 260 nM | Ki [4]: 1.1 nM | Ki [5]: 122 nM | EC50 (Hepatitis C virus [6]): 18 nM | EC50 (Hepatitis C virus [2]): 2.5 nM | EC50 (Hepatitis C virus [3]): 0.5 nM

COc1ccc2nc(C)c(O[C@@H]3C[C@H]4C(=O)N[C@]5(C(=O)NS(=O)(=O)C6(C)CC6)C[C@H]5/C=C/CCCCC[C@H](NC(=O)O[C@@H]5CCC[C@H]5F)C(=O)N4C3)nc2c1
Ki [4]: 2.3 nM | Ki [5]: 216 nM | EC50 (Hepatitis C virus [6]): 12 nM | EC50 (Hepatitis C virus [2]): 43 nM | EC50 (Hepatitis C virus [3]): 0.4 nM

COc1ccc2nc(O[C@@H]3C[C@H]4C(=O)N[C@]5(C(=O)NS(=O)(=O)C6(C)CC6)C[C@H]5/C=C/CCCCC[C@H](NC(=O)OC(C)(C)C)C(=O)N4C3)c(C(F)(F)F)nc2c1
Ki [4]: 5.8 nM | Ki [5]: 230 nM | EC50 (Hepatitis C virus [6]): 12 nM | EC50 (Hepatitis C virus [2]): 4.7 nM | EC50 (Hepatitis C virus [3]): 0.9 nM

COc1ccc2nc(C)c(O[C@@H]3C[C@H]4C(=O)N[C@]5(C(=O)NS(=O)(=O)C6(C)CC6)C[C@H]5/C=C/CCCCC[C@H](NC(=O)OC5C[C@@H]6C[C@@H]6C5)C(=O)N4C3)nc2c1 (stereo partly specified)
EC50 (Hepatitis C virus [1]): 900 nM | Ki [4]: 0.5 nM | Ki [5]: 39 nM | EC50 (Hepatitis C virus [6]): 5.3 nM | EC50 (Hepatitis C virus [2]): 0.5 nM | EC50 (Hepatitis C virus [3]): 0.1 nM

COc1ccc2nc(C)c(O[C@@H]3C[C@H]4C(=O)N[C@]5(C(=O)NS(=O)(=O)C6(C)CC6)C[C@H]5/C=C/CCCCC[C@H](NC(=O)OCC5(C(F)(F)F)CC5)C(=O)N4C3)nc2c1
EC50 (Hepatitis C virus [1]): 330 nM | Ki [4]: 0.9 nM | Ki [5]: 230 nM | EC50 (Hepatitis C virus [6]): 5.6 nM | EC50 (Hepatitis C virus [2]): 1.4 nM | EC50 (Hepatitis C virus [3]): 0.1 nM

COc1ccc2nc(O[C@@H]3C[C@H]4C(=O)N[C@]5(C(=O)NS(=O)(=O)C6(C)CC6)C[C@H]5/C=C/CCCCC[C@H](NC(=O)O[C@@H](C)C5CC5)C(=O)N4C3)c(C(F)(F)F)nc2c1
Ki [4]: 10 nM | Ki [5]: 412 nM | EC50 (Hepatitis C virus [6]): 18 nM | EC50 (Hepatitis C virus [2]): 18 nM | EC50 (Hepatitis C virus [3]): 3.3 nM

COc1ccc2nc(O[C@@H]3C[C@H]4C(=O)N[C@]5(C(=O)NS(=O)(=O)C6(C)CC6)C[C@H]5/C=C/CCCCC[C@H](NC(=O)O[C@@H](C)C(C)C)C(=O)N4C3)c(C(F)(F)F)nc2c1
EC50 (Hepatitis C virus [1]): 1500 nM | Ki [4]: 6.1 nM | Ki [5]: 447 nM | EC50 (Hepatitis C virus [6]): 8.7 nM | EC50 (Hepatitis C virus [2]): 3.1 nM | EC50 (Hepatitis C virus [3]): 0.9 nM

COc1ccc2nc(O[C@@H]3C[C@H]4C(=O)N[C@]5(C(=O)NS(=O)(=O)C6(C)CC6)C[C@H]5/C=C/CCCCC[C@H](NC(=O)OC(C)(C)C(F)(F)F)C(=O)N4C3)c(C(F)(F)F)nc2c1
EC50 (Hepatitis C virus [1]): 330 nM | Ki [4]: 3.6 nM | Ki [5]: 390 nM | EC50 (Hepatitis C virus [6]): 10 nM | EC50 (Hepatitis C virus [2]): 4.3 nM | EC50 (Hepatitis C virus [3]): 1 nM

COc1ccc2nc(O[C@@H]3C[C@H]4C(=O)N[C@]5(C(=O)NS(=O)(=O)C6(C)CC6)C[C@H]5/C=C/CCCCC[C@H](NC(=O)O[C@H](C)C(F)(F)F)C(=O)N4C3)c(C(F)(F)F)nc2c1
Ki [4]: 2.8 nM | Ki [5]: 490 nM | EC50 (Hepatitis C virus [6]): 30 nM | EC50 (Hepatitis C virus [2]): 7.3 nM | EC50 (Hepatitis C virus [3]): 1.6 nM

COc1ccc2nc(O[C@@H]3C[C@H]4C(=O)N[C@]5(C(=O)NS(=O)(=O)C6(C)CC6)C[C@H]5/C=C/CCCCC[C@H](NC(=O)OC5CCC5)C(=O)N4C3)c(C(F)(F)F)nc2c1
Ki [4]: 8.5 nM | Ki [5]: 870 nM | EC50 (Hepatitis C virus [6]): 9.6 nM | EC50 (Hepatitis C virus [2]): 50 nM | EC50 (Hepatitis C virus [3]): 1.8 nM

CCC(CC)OC(=O)N[C@H]1CCCCC/C=C/[C@@H]2C[C@@]2(C(=O)NS(=O)(=O)C2(C)CC2)NC(=O)[C@@H]2C[C@@H](Oc3nc4ccc(OC)cc4nc3C(F)(F)F)CN2C1=O
Ki [4]: 4.6 nM | Ki [5]: 840 nM | EC50 (Hepatitis C virus [6]): 85 nM | EC50 (Hepatitis C virus [2]): 17 nM | EC50 (Hepatitis C virus [3]): 4.1 nM

CCC(C)(C)OC(=O)N[C@H]1CCCCC/C=C/[C@@H]2C[C@@]2(C(=O)NS(=O)(=O)C2(C)CC2)NC(=O)[C@@H]2C[C@@H](Oc3nc4ccc(OC)cc4nc3C(F)(F)F)CN2C1=O
Ki [4]: 2.7 nM | Ki [5]: 240 nM | EC50 (Hepatitis C virus [6]): 10 nM | EC50 (Hepatitis C virus [2]): 11 nM | EC50 (Hepatitis C virus [3]): 1.5 nM

COc1ccc2nc(C)c(O[C@@H]3C[C@H]4C(=O)N[C@]5(C(=O)NS(=O)(=O)C6(C)CC6)C[C@H]5/C=C/CCCCC[C@H](NC(=O)OC5(C(F)(F)F)CCC5)C(=O)N4C3)nc2c1
EC50 (Hepatitis C virus [1]): 310 nM | Ki [4]: 1.5 nM | Ki [5]: 96 nM | EC50 (Hepatitis C virus [6]): 5.9 nM | EC50 (Hepatitis C virus [2]): 25 nM | EC50 (Hepatitis C virus [3]): 0.3 nM

COc1ccc2nc(O[C@@H]3C[C@H]4C(=O)N[C@]5(C(=O)NS(=O)(=O)C6(C)CC6)C[C@H]5/C=C/CCCCC[C@H](NC(=O)OC5(C)CCC5)C(=O)N4C3)c(C(F)(F)F)nc2c1
Ki [4]: 4.9 nM | Ki [5]: 283 nM | EC50 (Hepatitis C virus [6]): 26 nM | EC50 (Hepatitis C virus [2]): 58 nM | EC50 (Hepatitis C virus [3]): 1.6 nM

COc1ccc2nc(O[C@@H]3C[C@H]4C(=O)N[C@]5(C(=O)NS(=O)(=O)C6(C)CC6)C[C@H]5/C=C/CCCCC[C@H](NC(=O)OC5(C)CCCC5)C(=O)N4C3)c(C(F)(F)F)nc2c1
Ki [4]: 0.9 nM | Ki [5]: 161 nM | EC50 (Hepatitis C virus [6]): 70 nM | EC50 (Hepatitis C virus [2]): 16 nM | EC50 (Hepatitis C virus [3]): 5.8 nM

COc1ccc2nc(O[C@@H]3C[C@H]4C(=O)N[C@]5(C(=O)NS(=O)(=O)C6(C)CC6)C[C@H]5/C=C/CCCCC[C@H](NC(=O)O[C@@H](C)C(F)(F)F)C(=O)N4C3)c(C(F)(F)F)nc2c1
Ki [4]: 7.7 nM | Ki [5]: 580 nM | EC50 (Hepatitis C virus [6]): 75 nM | EC50 (Hepatitis C virus [2]): 18 nM | EC50 (Hepatitis C virus [3]): 5.6 nM

COc1ccc2nc(O[C@@H]3C[C@H]4C(=O)N[C@]5(C(=O)NS(=O)(=O)C6(C)CC6)C[C@H]5/C=C/CCCCC[C@H](NC(=O)OC5(C(F)(F)F)CCC5)C(=O)N4C3)c(C(F)(F)F)nc2c1
EC50 (Hepatitis C virus [1]): 900 nM | Ki [4]: 2 nM | Ki [5]: 133 nM | EC50 (Hepatitis C virus [6]): 5.1 nM | EC50 (Hepatitis C virus [2]): 7.8 nM | EC50 (Hepatitis C virus [3]): 1.4 nM

COc1ccc2nc(O[C@@H]3C[C@H]4C(=O)N[C@]5(C(=O)NS(=O)(=O)C6(C)CC6)C[C@H]5/C=C/CCCCC[C@H](NC(=O)OC5CCCC5)C(=O)N4C3)c(C(F)(F)F)nc2c1
Ki [4]: 8.1 nM | Ki [5]: 433 nM | EC50 (Hepatitis C virus [6]): 45 nM | EC50 (Hepatitis C virus [2]): 6.2 nM | EC50 (Hepatitis C virus [3]): 3.2 nM

COc1ccc2nc(O[C@@H]3C[C@H]4C(=O)N[C@]5(C(=O)NS(=O)(=O)C6(C)CC6)C[C@H]5/C=C/CCCCC[C@H](NC(=O)OCC5(C)CC5(F)F)C(=O)N4C3)c(C(F)(F)F)nc2c1 (stereo partly specified)
Ki [4]: 2.1 nM | Ki [5]: 336 nM | EC50 (Hepatitis C virus [6]): 130 nM | EC50 (Hepatitis C virus [2]): 8.5 nM | EC50 (Hepatitis C virus [3]): 2.7 nM

COc1ccc2nc(C)c(O[C@@H]3C[C@H]4C(=O)N[C@]5(C(=O)NS(=O)(=O)C6(C)CC6)C[C@H]5/C=C/CCCCC[C@H](NC(=O)OC(C)(C)C(F)(F)F)C(=O)N4C3)nc2c1
EC50 (Hepatitis C virus [1]): 160 nM | Ki [4]: 2.6 nM | Ki [5]: 66 nM | EC50 (Hepatitis C virus [6]): 3.3 nM | EC50 (Hepatitis C virus [3]): 0.8 nM

COc1ccc2nc(O[C@@H]3C[C@H]4C(=O)N[C@]5(C(=O)NS(=O)(=O)C6(C)CC6)C[C@H]5/C=C/CCCCC[C@H](NC(=O)OC5CC5)C(=O)N4C3)c(C(F)(F)F)nc2c1
Ki [4]: 14 nM | Ki [5]: 522 nM | EC50 (Hepatitis C virus [6]): 36 nM | EC50 (Hepatitis C virus [2]): 14 nM | EC50 (Hepatitis C virus [3]): 2 nM

COc1ccc2nc(O[C@@H]3C[C@H]4C(=O)N[C@]5(C(=O)NS(=O)(=O)C6(C)CC6)C[C@H]5/C=C/CCCCC[C@H](NC(=O)OC5(C(F)(F)F)CCCC5)C(=O)N4C3)c(C(F)(F)F)nc2c1
EC50 (Hepatitis C virus [1]): 290 nM | Ki [4]: 5.7 nM | Ki [5]: 414 nM | EC50 (Hepatitis C virus [6]): 19 nM | EC50 (Hepatitis C virus [2]): 5.2 nM | EC50 (Hepatitis C virus [3]): 0.7 nM
